Laboratory results taken from ChEMBL document CHEMBL1145462, “In vivo pharmacodynamic activity of the glycopeptide dalbavancin” (Antimicrob Agents Chemother, 2007).
≈ marks a conversion by molar mass, not a printed value.

How the values were obtained:
Staphylococcus aureus [1] = assay: AUC/MIC ratio of methicillin-resistant Staphylococcus aureus infected neutropenic mouse thigh infection model at 62 mg/kg, ip administered every 72 hrs by 1-log killing experiment; assay type: functional; details: route intraperitoneal
Staphylococcus aureus [2] = assay: AUC/MBC ratio of Staphylococcus aureus 31005 infected neutropenic mouse thigh infection model at 49.3 mg/kg, ip administered every 24 hrs by static effect experiment; assay type: functional; details: route intraperitoneal
Staphylococcus aureus [3] = assay: AUC/MBC ratio of Staphylococcus aureus 307109 infected neutropenic mouse thigh infection model at 31 mg/kg, ip administered every 72 hrs by static effect experiment; assay type: functional; details: route intraperitoneal
Streptococcus pneumoniae [4] = assay: AUC/MIC ratio of Streptococcus pneumoniae 1199 infected neutropenic mouse thigh infection model at 0.40 mg/kg, ip administered every 24 hrs by static effect experiment; assay type: functional; details: dose 0.4 mg/kg; route intraperitoneal
Streptococcus pneumoniae [5] = assay: Antibacterial activity against Streptococcus pneumoniae 1325 by microdilution method; assay type: functional
Procedure, shortened: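 MIC and MBC were determined by CLSI broth microdilution, in duplicate on at least two occasions. Staphylococci were grown in Mueller-Hinton broth and agar; pneumococci were plated on sheep blood agar.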

Staphylococcus aureus [6] = assay: AUC/MIC ratio of Staphylococcus aureus 33591 infected neutropenic mouse thigh infection model at 114 mg/kg, ip administered every 72 hrs by 2-log killing experiment; assay type: functional; details: route intraperitoneal
Streptococcus pneumoniae [7] = assay: AUC/MIC ratio of Streptococcus pneumoniae 1396 infected neutropenic mouse thigh infection model at 0.61 mg/kg, ip administered every 72 hrs by 1-log killing experiment; assay type: functional; details: route intraperitoneal
Streptococcus pneumoniae [8] = assay: Bactericidal activity against penicillin-susceptible Streptococcus pneumoniae ATCC 10813 infected neutropenic Swiss ICR mouse thigh infection model assessed as drug level causing 2-log reduction of bacterial count at 1.34 mg/kg, ip dosed every 24 hrs; assay type: functional; details: route intraperitoneal
Procedure, shortened: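 Neutropenic mice (cyclophosphamide ip 150 mg/kg day −4, 100 mg/kg day −1, then every 48 h) received 0.1 ml log-phase inoculum per thigh under halothane. Intraperitoneal dalbavancin started 2 h later and was given for 6 days at q12h, q24h, q36h or q72h, two mice per regimen. Thigh CFU were counted at 144 h. Endpoint doses relative to start-of-therapy counts came from Hill-model nonlinear regression and are expressed per 24 h.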

Staphylococcus aureus [9] = assay: AUC/MBC ratio of Staphylococcus aureus 33591 infected neutropenic mouse thigh infection model at 27.7 mg/kg, ip administered every 24 hrs by 1-log killing experiment; assay type: functional; details: route intraperitoneal
[10] = AUC in bacterial pathogen-infected neutropenic Swiss ICR mouse thigh infection model at 2.5 mg/kg, ip; assay type: ADME, organism-based; set-up: dose 2.5 mg/kg, route intraperitoneal; details: in vivo
Procedure, shortened: (§1)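 Single-dose serum PK in thigh-infected neutropenic mice; intraperitoneal dalbavancin (0.2 ml/dose) at 2.5–80 mg/kg. Blood from groups of three mice at 0.5–96 h by retroorbital aspiration; plasma level by Bacillus subtilis microbiologic assay (detection limit 0.10 mg/liter). Noncompartmental analysis; AUC by trapezoidal rule from mean concentrations, extrapolated to infinity.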

[11] = Cmax in bacterial pathogen-infected neutropenic Swiss ICR mouse thigh infection model at 40 mg/kg, ip; assay type: ADME, organism-based; set-up: dose 40 mg/kg, route intraperitoneal; details: in vivo
Procedure, shortened: (§2)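 Thigh-infected neutropenic mice received single intraperitoneal doses (2.5, 5, 10, 20, 40, 80 mg/kg; 0.2 ml/dose). Blood was drawn by retroorbital aspiration from groups of three mice at 0.5, 1, 2, 4, 6, 24, 48, 72 and 96 h. Plasma levels were measured by microbiologic assay with Bacillus subtilis (detection limit 0.10 mg/liter). Noncompartmental analysis was used: half-life by linear least-squares regression, AUC by trapezoidal rule.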

Staphylococcus aureus [12] = assay: AUC/MBC ratio of Staphylococcus aureus ATCC 25923 infected neutropenic mouse thigh infection model at 185 mg/kg, ip administered every 72 hrs by 1-log killing experiment; assay type: functional; details: route intraperitoneal
Streptococcus pneumoniae [13] = assay: AUC/MIC ratio of Streptococcus pneumoniae 1325 infected neutropenic mouse thigh infection model at 0.83 mg/kg, ip administered every 72 hrs by static effect experiment; assay type: functional; details: route intraperitoneal
Streptococcus pneumoniae [14] = assay: AUC/MIC ratio of Streptococcus pneumoniae 1396 infected neutropenic mouse thigh infection model at 0.52 mg/kg, ip administered every 72 hrs by static effect experiment; assay type: functional; details: route intraperitoneal
[15] = Half life in bacterial pathogen-infected neutropenic Swiss ICR mouse thigh infection model at 40 mg/kg, ip; assay type: ADME, organism-based; set-up: dose 40 mg/kg, route intraperitoneal; details: in vivo; procedure, shortened: as §2
[16] = Cmax in bacterial pathogen-infected neutropenic Swiss ICR mouse thigh infection model at 20 mg/kg, ip; assay type: ADME, organism-based; set-up: dose 20 mg/kg, route intraperitoneal; details: in vivo; procedure, shortened: as §2
Staphylococcus aureus [17] = assay: AUC/MBC ratio of methicillin-resistant Staphylococcus aureus infected neutropenic mouse thigh infection model at 45.3 mg/kg, ip administered every 24 hrs by 1-log killing experiment; assay type: functional; details: route intraperitoneal
Staphylococcus aureus [18] = assay: AUC/MBC ratio of Staphylococcus aureus ATCC 25923 infected neutropenic mouse thigh infection model at 160 mg/kg, ip administered every 72 hrs by static effect experiment; assay type: functional; details: route intraperitoneal
Staphylococcus aureus [19] = assay: AUC/MIC ratio of Staphylococcus aureus 33591 infected neutropenic mouse thigh infection model at 74 mg/kg, ip administered every 72 hrs by static effect experiment; assay type: functional; details: route intraperitoneal
Staphylococcus aureus [20] = assay: AUC/MBC ratio of Staphylococcus aureus 307109 infected neutropenic mouse thigh infection model at 37 mg/kg, ip administered every 72 hrs by 2-log killing experiment; assay type: functional; details: route intraperitoneal
Streptococcus pneumoniae [21] = assay: AUC/MIC ratio of Streptococcus pneumoniae 1293 infected neutropenic mouse thigh infection model at 0.44 mg/kg, ip administered every 24 hrs by static effect experiment; assay type: functional; details: route intraperitoneal
Staphylococcus aureus [22] = assay: Bactericidal activity in ip dosed […] Staphylococcus aureus ATCC 29213 infected neutropenic mouse thigh infection model assessed as reduction of colony count after 96 hrs by time kill study; assay type: functional, Thigh muscle
Procedure, shortened: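 Neutropenic mice (cyclophosphamide ip 150 mg/kg day −4, 100 mg/kg day −1, then every 48 h) infected in thigh with 0.1 ml log-phase inoculum (10^6.6–10^7.6 CFU/ml) under halothane. Single ip doses of 5, 10, 20, 40, or 80 mg/kg were given 2 h later. Two mice sampled at 0.5–96 h. Thighs processed for CFU, reported as mean ± SD log10 CFU/thigh.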

Staphylococcus aureus [23] = assay: AUC/MIC ratio of Staphylococcus aureus 33591 infected neutropenic mouse thigh infection model at 93 mg/kg, ip administered every 72 hrs by 1-log killing experiment; assay type: functional; details: route intraperitoneal
Streptococcus pneumoniae [24] = assay: AUC/MIC ratio of Streptococcus pneumoniae 1325 infected neutropenic mouse thigh infection model at 1.73 mg/kg, ip administered every 24 hrs by 2-log killing experiment; assay type: functional; details: route intraperitoneal
[25] = Cmax in bacterial pathogen-infected neutropenic Swiss ICR mouse thigh infection model at 2.5 mg/kg, ip; assay type: ADME, organism-based; set-up: dose 2.5 mg/kg, route intraperitoneal; details: in vivo; procedure, shortened: as §1
Staphylococcus aureus [26] = assay: Bactericidal activity against […] Staphylococcus aureus ATCC 29213 infected neutropenic Swiss ICR mouse thigh infection model assessed as drug level causing 2-log reduction of bacterial count at 15 mg/kg, ip dosed every 36 hrs; assay type: functional; details: route intraperitoneal
Staphylococcus aureus [27] = assay: AUC/MIC ratio of Staphylococcus aureus 307109 infected neutropenic mouse thigh infection model at 31 mg/kg, ip administered every 72 hrs by static effect experiment; assay type: functional; details: route intraperitoneal
Staphylococcus aureus [28] = assay: AUC/MBC ratio of methicillin-resistant Staphylococcus aureus infected neutropenic mouse thigh infection model at 37.7 mg/kg, ip administered every 24 hrs by static effect experiment; assay type: functional; details: route intraperitoneal
Staphylococcus aureus [29] = assay: AUC/MBC ratio of Staphylococcus aureus Smith infected neutropenic mouse thigh infection model at 59 mg/kg, ip administered every 72 hrs by static effect experiment; assay type: functional; details: route intraperitoneal

SMILES: CN[C@H]1C(=O)N[C@@H]2Cc3ccc(cc3)Oc3cc4cc(c3O[C@@H]3O[C@H](C(=O)O)[C@@H](O)[C@H](O)[C@H]3NC(=O)CCCCCCCCC(C)C)Oc3ccc(cc3Cl)[C@@H](O)[C@@H]3NC(=O)[C@H](NC(=O)[C@@H]4NC(=O)[C@@H](NC2=O)c2cc(cc(O)c2Cl)Oc2cc1ccc2O)c1ccc(O)c(c1)-c1c(O[C@H]2O[C@H](CO)[C@@H](O)[C@H](O)[C@@H]2O)cc(O)cc1[C@@H](C(=O)NCCCN(C)C)NC3=O [DALBAVANCIN]
- RatioAUC/MIC (Staphylococcus aureus [1]): 202
- Ratio (Staphylococcus aureus [2]): 242
- Ratio (Staphylococcus aureus [3]): 11.3
- RatioAUC/MIC (Streptococcus pneumoniae [4]): 16
- MBC (Streptococcus pneumoniae [5]): 8 ng/mL (≈ 4.4 nM)
- MIC (Streptococcus pneumoniae [5]): 8 ng/mL (≈ 4.4 nM)
- RatioAUC/MIC (Staphylococcus aureus [6]): 195
- RatioAUC/MIC (Streptococcus pneumoniae [7]): 4.3
- Activity (Streptococcus pneumoniae [8]): 1.75
- Ratio (Staphylococcus aureus [9]): 58.3
- AUC [10]: 98000 ng·h/mL
- Cmax [11]: 385 µg/mL
- Ratio (Staphylococcus aureus [12]): 76.1
- RatioAUC/MIC (Streptococcus pneumoniae [13]): 6
- RatioAUC/MIC (Streptococcus pneumoniae [14]): 4
- half-life [15]: 10.4 h
- Cmax [16]: 190 µg/mL
- Ratio (Staphylococcus aureus [17]): 109
- Ratio (Staphylococcus aureus [18]): 66
- RatioAUC/MIC (Staphylococcus aureus [19]): 123
- Ratio (Staphylococcus aureus [20]): 14.6
- RatioAUC/MIC (Streptococcus pneumoniae [21]): 17.4
- Activity (Staphylococcus aureus [22]): 4
- RatioAUC/MIC (Staphylococcus aureus [23]): 160
- RatioAUC/MIC (Streptococcus pneumoniae [24]): 34.5
- Cmax [25]: 7.4 µg/mL
- Activity (Staphylococcus aureus [26]): 122
- RatioAUC/MIC (Staphylococcus aureus [27]): 94
- Ratio (Staphylococcus aureus [28]): 93
- Ratio (Staphylococcus aureus [29]): 46.1
